Source: ChEMBL document CHEMBL5360562 (Eur J Med Chem, 2023)
≈ marks a conversion by molar mass, not a printed value. Blank lines part the entries; values can stand above or below the compound they belong to.

Assays:
[1] = tested on: Acinetobacter baumannii; test: Antibacterial activity against Acinetobacter baumannii AB5075 assessed as reduction in bacterial growth incubated for 16 hrs by broth microdilution method; assay type: functional
[2] = tested on: Acinetobacter baumannii; test: Potentiation of Clarithromycin antibacterial activity against Acinetobacter baumannii AB5075 assessed as clarithromycin MIC at 7.5 uM incubated for 16 hrs by broth microdilution method; assay type: functional
[3] = tested on: Acinetobacter baumannii; test: Potentiation of Clarithromycin antibacterial activity against Acinetobacter baumannii AB5075 assessed as clarithromycin MIC at 5 uM incubated for 16 hrs by broth microdilution method; assay type: functional
[4] = tested on: Acinetobacter baumannii; test: Potentiation of Clarithromycin antibacterial activity against Acinetobacter baumannii AB5075 assessed as fold reduction in clarithromycin MIC at 7.5 uM incubated for 16 hrs by broth microdilution method; assay type: functional
Method in brief: (§1)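 Checkerboard-style potentiation by broth microdilution. 6 h day cultures in CAMHB diluted to 5×10^5 CFU/mL. Adjuvant added from 10 mM DMSO stock at fixed concentration throughout. […] Controls: antibiotic alone, adjuvant alone, media only. Incubated stationary at 37 °C for 16 h. MIC is lowest concentration with no visible growth; fold reduction taken against the antibiotic-alone lane.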

[5] = tested on: Acinetobacter baumannii; test: Potentiation of Clarithromycin antibacterial activity against Acinetobacter baumannii AB5075 assessed as fold reduction in clarithromycin MIC at 5 uM incubated for 16 hrs by broth microdilution method; assay type: functional; method in brief: as §1
[6] = tested on: Acinetobacter baumannii; test: Potentiation of Clarithromycin antibacterial activity against Acinetobacter baumannii AB5075 assessed as clarithromycin MIC at 15 uM incubated for 16 hrs by broth microdilution method; assay type: functional
[7] = tested on: Acinetobacter baumannii; test: Potentiation of Clarithromycin antibacterial activity against Acinetobacter baumannii AB5075 assessed as fold reduction in clarithromycin MIC at 15 uM incubated for 16 hrs by broth microdilution method; assay type: functional
[8] = Antiproliferative against human HepG2 cells assessed as reduction in cell viability incubated for 24 hrs by XTT assay; assay type: toxicity, cell-based
[9] = Therapeutic index, ratio of IC50 for antiproliferative against human HepG2 cells assessed as reduction in cell viability to MIC for potentiation of Clarithromycin antibacterial activity against Acinetobacter baumannii […] assessed as clarithromycin MIC; assay type: toxicity, cell-based; details: read-out: TI
[10] = Stability of compound in human plasma assessed as parent compound remaining measured at 4 hrs; assay type: ADME, cell-free
Method in brief: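 Compound at 20 μM final in human plasma (from 10 mM DMSO stock), 37 °C; aliquots at 0, 30, 60, 120, 240 min quenched in internal standard in 1:1 ACN/MeOH, centrifuged, supernatant analysed by UPLC-MRM. Peak-area ratio to internal standard expressed as % parent remaining relative to 0 min; half-life calculated.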

[11] = Metabolic stability in human liver microsomes assessed as parent compound remaining in presence of NADPH measured at 1 hr by UV-UPLC analysis; assay type: ADME, Microsome
[12] = tested on: Acinetobacter baumannii; test: Potentiation of Clarithromycin antibacterial activity against Acinetobacter baumannii AB5075 assessed as clarithromycin MIC at 30 uM incubated for 16 hrs by broth microdilution method; assay type: functional
[13] = tested on: Acinetobacter baumannii; test: Potentiation of Clarithromycin antibacterial activity against Acinetobacter baumannii AB5075 assessed as fold reduction in clarithromycin MIC at 30 uM incubated for 16 hrs by broth microdilution method; assay type: functional; method in brief: as §1
[14] = tested on: Acinetobacter baumannii; test: Potentiation of Clarithromycin antibacterial activity against Acinetobacter baumannii AB5075 assessed as clarithromycin MIC at 20 uM incubated for 16 hrs by broth microdilution method; assay type: functional
[15] = tested on: Acinetobacter baumannii; test: Potentiation of Clarithromycin antibacterial activity against Acinetobacter baumannii AB5075 assessed as reduction in clarithromycin MIC at 20 uM incubated for 16 hrs by broth microdilution method; assay type: functional
[16] = tested on: Acinetobacter baumannii; test: Potentiation of Clarithromycin antibacterial activity against Acinetobacter baumannii AB5075 assessed as clarithromycin MIC at 10 uM incubated for 16 hrs by broth microdilution method; assay type: functional
[17] = tested on: Acinetobacter baumannii; test: Potentiation of Azithromycin antibacterial activity against Acinetobacter baumannii AB5075 assessed as azithromycin MIC at 30 uM incubated for 16 hrs by broth microdilution method; assay type: functional
[18] = tested on: Acinetobacter baumannii; test: Potentiation of Azithromycin antibacterial activity against Acinetobacter baumannii AB5075 assessed as azithromycin MIC at 20 uM incubated for 16 hrs by broth microdilution method; assay type: functional
[19] = tested on: Acinetobacter baumannii; test: Potentiation of Azithromycin antibacterial activity against Acinetobacter baumannii AB5075 assessed as azithromycin MIC at 10 uM incubated for 16 hrs by broth microdilution method; assay type: functional
[20] = tested on: Acinetobacter baumannii; test: Potentiation of erythromycin antibacterial activity against Acinetobacter baumannii AB5075 assessed as erythromycin MIC at 30 uM incubated for 16 hrs by broth microdilution method; assay type: functional
[21] = tested on: Acinetobacter baumannii; test: Potentiation of erythromycin antibacterial activity against Acinetobacter baumannii AB5075 assessed as erythromycin MIC at 20 uM incubated for 16 hrs by broth microdilution method; assay type: functional
[22] = tested on: Acinetobacter baumannii; test: Potentiation of erythromycin antibacterial activity against Acinetobacter baumannii AB5075 assessed as erythromycin MIC at 10 uM incubated for 16 hrs by broth microdilution method; assay type: functional
[23] = tested on: Acinetobacter baumannii; test: Potentiation of rifampicin antibacterial activity against Acinetobacter baumannii AB5075 assessed as rifampicin MIC at 30 uM incubated for 16 hrs by broth microdilution method; assay type: functional
[24] = tested on: Acinetobacter baumannii; test: Potentiation of rifampicin antibacterial activity against Acinetobacter baumannii AB5075 assessed as rifampicin MIC at 20 uM incubated for 16 hrs by broth microdilution method; assay type: functional
[25] = tested on: Acinetobacter baumannii; test: Potentiation of rifampicin antibacterial activity against Acinetobacter baumannii AB5075 assessed as rifampicin MIC at 10 uM incubated for 16 hrs by broth microdilution method; assay type: functional

MIC [1]: 50 µM (≈ 22.6 µg/mL)
MIC [2]: 0.25 µg/mL
MIC [3]: 4 µg/mL
MIC [6]: 0.125 µg/mL
Stability [10]: 89%
Stability [11]: 54%
SMILES: Nc1nc(-c2ccc(NC(=O)Nc3cc(Br)cc(Br)c3)cc2)c[nH]1
fold change (FC) [4]: 128
fold change (FC) [5]: 8
fold change (FC) [7]: 256
IC50 at 24 h [8]: 23.2 µg/mL (≈ 51.4 µM)
selectivity ratio [9]: 6.3

SMILES: Nc1nc(-c2ccc(NC(=O)Nc3ccc(-c4c[nH]c(N)n4)cc3)cc2)c[nH]1
MIC [1]: > 200 µM
MIC [12]: 0.125 µg/mL
MIC [2]: 8 µg/mL
fold change (FC) [13]: 256
MIC [14]: 0.5 µg/mL
fold change (FC) [15]: 64
MIC [16]: 4 µg/mL
MIC [17]: 0.5 µg/mL
MIC [18]: 1 µg/mL
MIC [19]: 8 µg/mL
MIC [20]: 0.5 µg/mL
MIC [21]: 2 µg/mL
MIC [22]: 8 µg/mL
MIC [23]: 0.007 µg/mL
MIC [24]: 0.125 µg/mL
MIC [25]: 2 µg/mL
